ChEMBL document CHEMBL3868590, “Quambalarine B, a Secondary Metabolite from Quambalaria cyanescens with Potential Anticancer Properties” (J Nat Prod, 2016)
The source made the active and inactive calls. No cut-off for these calls is given here.

Columns and labels:
[1] = test system: Jurkat; test: Cytostatic activity against eFluor670-labelled human Jurkat cells assessed as live cells at 2 umol/L measured on day 2 by Hoechst-33258 staining-based FACS analysis (reference value: 97%); format: functional
[2] = target: Myc proto-oncogene protein (Homo sapiens) (UniProt P01106); test: Inhibition of C-MYC in human REH cells assessed as decrease in LDHA level at EC50 measured after 24 hrs by RT-qPCR analysis; format: cell-based
Chain of Myc proto-oncogene protein (Homo sapiens) (P01106 whole entry): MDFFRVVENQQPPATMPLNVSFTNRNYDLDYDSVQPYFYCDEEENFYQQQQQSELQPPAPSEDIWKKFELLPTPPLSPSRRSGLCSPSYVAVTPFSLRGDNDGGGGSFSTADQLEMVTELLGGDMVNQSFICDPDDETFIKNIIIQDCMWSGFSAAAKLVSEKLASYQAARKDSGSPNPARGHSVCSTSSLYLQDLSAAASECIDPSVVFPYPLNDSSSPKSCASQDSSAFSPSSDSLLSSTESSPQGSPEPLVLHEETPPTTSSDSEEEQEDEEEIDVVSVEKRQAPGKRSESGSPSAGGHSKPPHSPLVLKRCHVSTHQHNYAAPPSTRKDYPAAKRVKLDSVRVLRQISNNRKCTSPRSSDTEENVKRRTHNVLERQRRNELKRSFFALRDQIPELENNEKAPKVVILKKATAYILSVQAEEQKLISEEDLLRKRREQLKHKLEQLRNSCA

[3] = test system: Jurkat; test: Cytostatic activity against eFluor670-labelled human Jurkat cells assessed as live cells at 2 umol/L measured immediately after compound addition by Hoechst-33258 staining-based FACS analysis (reference value: 98.2%); format: functional
[4] = test system: NALM-6; test: Cytostatic activity against eFluor670-labelled human NALM6 cells assessed as live cells at 2 umol/L measured on day 5 by Hoechst-33258 staining-based FACS analysis (reference value: 98.6%); format: functional
[5] = Cytotoxicity against CD14+ monocytes in human PBMC population assessed as viable cells at 100 umol/L measured after 24 hrs by Hoechst-33258 staining-based FACS analysis (reference value: 13.8%); format: toxicity, cell-based, Monocyte; settings: read-out: Activity
Method in brief: (§1)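 PBMC were isolated from blood on a Ficoll-Paque gradient and seeded at 1 × 10^5 cells/well in 400 μL RPMI1640. Cells were exposed to a range of compound concentrations for 24 h. Viable CD3+, CD14+ and CD20+ populations were measured as Hoechst 33258-negative singlets by flow cytometry. EC50 was obtained by five-parameter nonlinear regression.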

[6] = test system: REH; test: Inhibition of P70S6K in human REH cells assessed as decrease in phosphorylated P70S6K expression measured after 24 hrs by immunoblot analysis; format: cell-based
Method in brief: (§2)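 Cells prepared as for RT-qPCR (7.5 × 10^5 cells/mL). Treated either with the line-specific EC50 concentration over a time course, or 24 h with graded concentrations up to that EC50. Cells washed with phosphatase inhibitors and lysed in RIPA; 40 μg protein per lane on SDS-PAGE, then nitrocellulose. Immunoblotted for C-MYC, P70S6K, p-P70S6K (Ser424) and actin.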

[7] = test system: Jurkat; test: Inhibition of P70S6K in human Jurkat cells assessed as inhibition of phosphorylated P70S6K expression up to 20 umol/L measured after 24 hrs by immunoblot analysis; format: cell-based; method in brief: as §2
[8] = Cytotoxicity against CD3+ T-lymphocytes in human PBMC population assessed as reduction in viable cells measured after 24 hrs by Hoechst-33258 staining-based FACS analysis; format: toxicity, cell-based, T-cell; method in brief: as §1
[9] = target: Myc proto-oncogene protein (Homo sapiens) (UniProt P01106); test: Inhibition of C-MYC in human REH cells assessed as decrease in PKM2 level at EC50 measured after 24 hrs by RT-qPCR analysis; format: cell-based
[10] = test system: NALM-6; test: Cytostatic activity against eFluor670-labelled human NALM6 cells assessed as live cells at 2 umol/L measured on day 2 by Hoechst-33258 staining-based FACS analysis (reference value: 97.7%); format: functional
[11] = test system: NALM-6; test: Inhibition of P70S6K in human NALM6 cells assessed as decrease in C-MYC expression measured after 24 hrs by immunoblot analysis; format: cell-based; method in brief: as §2
[12] = Cytotoxicity against human REH cells assessed as reduction in viable cells measured after 24 hrs by Hoechst-33258 staining-based FACS analysis; format: functional, cell-based
Method in brief: (§3)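 Leukemic lines kept in RPMI1640 with 10% FBS, penicillin/streptomycin, 37 °C, 5% CO2. Seeded at 2 × 10^5 cells/mL and exposed 24 h to a range of compound concentrations (DMSO stock); medium and DMSO negative controls. Live fraction taken from Hoechst 33258-negative singlets by flow cytometry. EC50 from five-parameter nonlinear regression.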

[13] = Cytotoxicity against PHA/LPS-stimulated CD3-positive T-lymphocytes in eFluor-670-labeled human PBMC assessed as proliferation index at 2 umol/L administered post 18 hrs of PHA/LPS-stimulation measured after 72 hrs by Hoechst-33258 staining-based FACS analysis (reference value: 1.58); format: toxicity; settings: t-cell, 2 µM
Method in brief: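 PBMC were labelled with 1 μmol/L CPD, stimulated with PHA (5 μg/mL) plus LPS (1 μg/mL), and seeded at 3 × 10^5 cells/well in 300 μL. Compound was added after 18 h and left for 72 h. Cells were stained with anti-CD3. Unstimulated cells set the CPD+ gate. Proliferation index, division index and % divided were calculated for CPD+CD3+ Hoechst-negative cells.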

[14] = test system: REH; test: Cytostatic activity against eFluor670-labelled human REH cells assessed as live cells at 2 umol/L measured on day 5 by Hoechst-33258 staining-based FACS analysis (reference value: 85.6%); format: functional
[15] = target: Myc proto-oncogene protein (Homo sapiens) (UniProt P01106); test: Inhibition of C-MYC in human Jurkat cells assessed as decrease in LDHA level at EC50 measured after 24 hrs by RT-qPCR analysis; format: cell-based
[16] = test system: REH; test: Inhibition of P70S6K in human REH cells assessed as decrease in phosphorylated P70S6K expression at EC50 by immunoblot analysis; format: cell-based; settings: TDE = time-dependent effect; method in brief: as §2
[17] = Downregulation of P70S6K protein expression in human REH cells at EC50 measured after 24 hrs by immunoblot analysis; format: functional, cell-based; method in brief: as §2
[18] = test system: Jurkat; test: Cytostatic activity against eFluor670-labelled human Jurkat cells assessed as live cells at 2 umol/L measured on day 1 by Hoechst-33258 staining-based FACS analysis (reference value: 98.2%); format: functional
[19] = target: Myc proto-oncogene protein (Homo sapiens) (UniProt P01106); test: Inhibition of C-MYC in human NALM6 cells assessed as decrease in LDHA level at EC50 measured after 24 hrs by RT-qPCR analysis; format: cell-based; settings: NALM-6
[20] = Cytotoxicity against CD14+ monocytes in human PBMC population assessed as reduction in viable cells measured after 24 hrs by Hoechst-33258 staining-based FACS analysis; format: toxicity, cell-based, Monocyte; method in brief: as §1
[21] = target: Myc proto-oncogene protein (Homo sapiens) (UniProt P01106); test: Inhibition of C-MYC in human NALM6 cells assessed as decrease in GLS level at EC50 measured after 24 hrs by RT-qPCR analysis; format: cell-based; settings: NALM-6
[22] = test system: Jurkat; test: Cytostatic activity against eFluor670-labelled human Jurkat cells assessed as live cells at 2 umol/L measured on day 4 by Hoechst-33258 staining-based FACS analysis (reference value: 97.3%); format: functional
[23] = Cytotoxicity against human NALM6 cells assessed as reduction in viable cells measured after 24 hrs by Hoechst-33258 staining-based FACS analysis; format: functional, cell-based; settings: NALM-6, 24 h; method in brief: as §3
[24] = test system: NALM-6; test: Cytostatic activity against eFluor670-labelled human NALM6 cells assessed as live cells at 2 umol/L measured immediately after compound addition by Hoechst-33258 staining-based FACS analysis (reference value: 95.8%); format: functional
[25] = Cytotoxicity against CD14+ monocytes in human PBMC population assessed as viable cells at 15 umol/L measured after 24 hrs by Hoechst-33258 staining-based FACS analysis (reference value: 13.8%); format: toxicity, cell-based, Monocyte; settings: read-out: Activity; method in brief: as §1
[26] = Downregulation of P70S6K protein expression in human Jurkat cells up to 20 umol/L measured after 24 hrs by immunoblot analysis; format: functional, cell-based; method in brief: as §2
[27] = Cytotoxicity against PHA/LPS-stimulated CD3-positive T-lymphocytes in eFluor670-labeled human PBMC assessed as division index at 2 umol/L administered post 18 hrs of PHA/LPS-stimulation measured after 72 hrs by Hoechst-33258 staining-based FACS analysis (reference value: 0.381); format: toxicity; settings: t-cell, 2 µM

**Q.** With `CCCCCC(=O)C1=C(O)C(=O)c2c(O)c(O)cc(O)c2C1=O` as the compound, how does the Activity [1] read?
**A.** 70.1%

**Q.** And the inhibition [2]?
**A.** Active

**Q.** What about the Activity [3] of the same compound?
**A.** 98.2%

**Q.** What about the Activity [4] of the same compound?
**A.** 50.1%

**Q.** And the viability at 24 h, 100 µM [5]?
**A.** 0.21%

**Q.** What about the inhibition [6] of the same compound?
**A.** Dose-dependent effect

**Q.** And the inhibition [7]?
**A.** Active

**Q.** What about the EC50 at 24 h [8] of the same compound?
**A.** 65.7 µM

**Q.** And the inhibition [9]?
**A.** Active

**Q.** And the Activity [10]?
**A.** 97.7%

**Q.** What about the inhibition [11] of the same compound?
**A.** Dose-dependent effect

**Q.** What about the EC50 [12] of the same compound?
**A.** 22 µM

**Q.** And the Activity_index [13]?
**A.** 1.23

**Q.** What about the Activity [14] of the same compound?
**A.** 4.17%

**Q.** And the inhibition [15]?
**A.** Active

**Q.** And the inhibition [16]?
**A.** Tde

**Q.** What about the Activity [17] of the same compound?
**A.** Active

**Q.** And the Activity [18]?
**A.** 88.4%

**Q.** What about the inhibition [19] of the same compound?
**A.** Active

**Q.** And the EC50 at 24 h [20]?
**A.** 15.1 µM

**Q.** And the inhibition [21]?
**A.** Active

**Q.** And the Activity [22]?
**A.** 39.5%

**Q.** And the EC50 [23]?
**A.** 16.7 µM

**Q.** What about the Activity [24] of the same compound?
**A.** 95.8%

**Q.** What about the viability at 24 h, 15 µM [25] of the same compound?
**A.** 8.1%

**Q.** What about the inhibition [26] of the same compound?
**A.** Active

**Q.** What about the Activity_index [27] of the same compound?
**A.** 0.196
